Results from ChEMBL document CHEMBL2062460, “Disubstituted thiourea derivatives and their activity on CNS: synthesis and biological evaluation” (Eur J Med Chem, 2012).
The source made the active and inactive calls. The rule behind the calls is not given here.

Key:
Pseudomonas aeruginosa [1] = assay: Antibacterial activity against Pseudomonas aeruginosa ATCC 15442 at 400 ug/disc after 18 hrs by disc diffusion method; type: functional, organism-based
How it was run: (§1)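 Disc diffusion per CLSI on Mueller–Hinton II agar; 9 mm paper discs loaded from methanol or DMSO solutions to 400 µg per disc, dried; growth inhibition zone diameter read after 18 h at 35 °C.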

Escherichia coli [2] = assay: Antibacterial activity against Escherichia coli ATCC 10538 at 400 ug/disc after 18 hrs by disc diffusion method; type: functional, organism-based; how it was run: as §1
Mus musculus [3] = assay: Reduction of body temperature in normothermic Albino Swiss mouse administered at doses equivalent to 0.1 ED50, ip measured in rectum by thermistor thermometer analysis; type: ADME, organism-based; conditions: in vivo
Candida parapsilosis = assay: Antifungal activity against Candida parapsilosis ATCC 22019 at 400 ug/disc after 18 hrs by disc diffusion method; type: functional, organism-based
How it was run: (§2)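 Yeasts tested by disc diffusion (CLSI) on RPMI agar with 2% glucose; 9 mm paper discs bearing 400 µg compound from methanol or DMSO solution; inhibition zone diameter read after 18 h at 35 °C.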

Staphylococcus aureus [4] = assay: Antibacterial activity against Staphylococcus aureus ATCC 6538 at 400 ug/disc after 18 hrs by disc diffusion method; type: functional; how it was run: as §1
Mus musculus [5] = assay: Toxicity in Albino Swiss mouse assessed as motor coordination administered at doses equivalent to 0.1 ED50, ip by chimney test; type: organism-based; conditions: in vivo
Candida albicans [6] = assay: Antifungal activity against Candida albicans ATCC 10231 at 400 ug/disc after 18 hrs by disc diffusion method; type: functional, organism-based; how it was run: as §2
Mus musculus [7] = assay: Anticonvulsant activity in Albino Swiss mouse assessed as protection against pentylenetetrazole-induced mortality administered at doses equivalent to 0.1 ED50, ip; type: functional, organism-based
[8] = test system: Bordetella bronchiseptica; assay: Antibacterial activity against Bordetella bronchiseptica ATCC 4617 at 400 ug/disc after 18 hrs by disc diffusion method; type: functional, organism-based; how it was run: as §1
[9] = test system: Human immunodeficiency virus 1; assay: Antiviral activity against HIV1 infected in human MT4 cells assessed as virus-induced cytopathogenicity after 4 days by MTT assay; type: functional, organism-based; conditions: Human immunodeficiency virus 1, MT4, 96 h
Mus musculus [10] = assay: Reduction of 5-hydroxytryptophan-induced head twitch in Albino Swiss mouse administered at doses equivalent to 0.1 ED50, ip; type: functional, organism-based
Bacillus subtilis = assay: Antibacterial activity against Bacillus subtilis ATCC 6633 at 400 ug/disc after 18 hrs by disc diffusion method; type: functional; conditions: ATCC 6633, 18 h, read-out: DIZ; how it was run: as §1
Staphylococcus aureus [11] = assay: Antibacterial activity against Staphylococcus aureus NCTC 4163 at 400 ug/disc after 18 hrs by disc diffusion method; type: functional; how it was run: as §1
Staphylococcus aureus [12] = assay: Antibacterial activity against Staphylococcus aureus ATCC 25923 at 400 ug/disc after 18 hrs by disc diffusion method; type: functional; how it was run: as §1
Mus musculus [13] = assay: Toxicity in Albino Swiss mouse assessed as locomotor activity administered at doses equivalent to 0.1 ED50, ip measured after 1 hr for 30 mins; type: organism-based; conditions: in vivo
How it was run: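 Spontaneous locomotor activity of single male Albino Swiss mice in photoresistor actometers (two light beams), beam crossings recorded for 30 min, starting 60 min after i.p. compound in 0.5% methylcellulose.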

Candida albicans [14] = assay: Antifungal activity against Candida albicans ATCC 90028 at 400 ug/disc after 18 hrs by disc diffusion method; type: functional, organism-based; how it was run: as §2
Mus musculus [15] = assay: Antinociceptive activity in Albino Swiss mouse administered at doses equivalent to 0.025 to 0.1 ED50, ip; type: functional, organism-based
Pseudomonas aeruginosa [16] = assay: Antibacterial activity against Pseudomonas aeruginosa ATCC 27853 at 400 ug/disc after 18 hrs by disc diffusion method; type: functional, organism-based; how it was run: as §1
Micrococcus luteus [17] = assay: Antibacterial activity against Micrococcus luteus ATCC 9341 at 400 ug/disc after 18 hrs by disc diffusion method; type: functional; conditions: ATCC 9341, 18 h, read-out: DIZ; how it was run: as §1
Mus musculus [18] = assay: Toxicity in Albino Swiss mouse assessed as effect on amphetamine-induced hyperactivity administered at doses equivalent to 0.1 ED50, ip; type: organism-based; conditions: in vivo
How it was run: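 Compound i.p. in 0.5% methylcellulose 60 min before test; amphetamine 5 mg/kg s.c. 30 min before test; single mice in photoresistor actometers, light-beam crossings counted for 30 min.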

Pseudomonas aeruginosa [19] = assay: Antibacterial activity against Pseudomonas aeruginosa NCTC 6749 at 400 ug/disc after 18 hrs by disc diffusion method; type: functional, organism-based; how it was run: as §1
Escherichia coli [20] = assay: Antibacterial activity against Escherichia coli ATCC 25922 at 400 ug/disc after 18 hrs by disc diffusion method; type: functional, organism-based; how it was run: as §1
Mus musculus [21] = assay: Anticonvulsant activity in Albino Swiss mouse assessed as protection against pentylenetetrazole-induced severity of clonic or tonic seizures administered at doses equivalent to 0.1 ED50, ip; type: functional, organism-based
Proteus vulgaris = assay: Antibacterial activity against Proteus vulgaris NCTC 4635 at 400 ug/disc after 18 hrs by disc diffusion method; type: functional, organism-based; how it was run: as §1
[22] = Cytotoxicity against human MT4 cells after 96 hrs by MTT assay; type: cell-based
Escherichia coli [23] = assay: Antibacterial activity against Escherichia coli NCTC 8196 at 400 ug/disc after 18 hrs by disc diffusion method; type: functional, organism-based; how it was run: as §1
Micrococcus luteus [24] = assay: Antibacterial activity against Micrococcus luteus ATCC 10240 at 400 ug/disc after 18 hrs by disc diffusion method; type: functional; conditions: ATCC 10240, 18 h, read-out: DIZ; how it was run: as §1
Staphylococcus aureus [25] = assay: Antibacterial activity against Staphylococcus aureus ATCC 29213 at 400 ug/disc after 18 hrs by disc diffusion method; type: functional; how it was run: as §1
Bacillus cereus = assay: Antibacterial activity against Bacillus cereus ATCC 11778 at 400 ug/disc after 18 hrs by disc diffusion method; type: functional; how it was run: as §1
[26] = test system: Staphylococcus epidermidis; assay: Antibacterial activity against Staphylococcus epidermidis ATCC 12228 at 400 ug/disc after 18 hrs by disc diffusion method; type: functional; how it was run: as §1
Enterococcus hirae = assay: Antibacterial activity against Enterococcus hirae ATCC 10541 at 400 ug/disc after 18 hrs by disc diffusion method; type: functional; how it was run: as §1
Mus musculus [27] = assay: Toxicity in Albino Swiss mouse assessed as motor coordination administered at doses equivalent to 0.1 ED50, ip by rota rod test; type: organism-based; conditions: in vivo
SK-MEL-28 = assay: Cytotoxicity against human SK-MEL-28 cells after 96 hrs by MTT assay; type: functional; conditions: SK-MEL-28, 96 h
How it was run: (§3)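 Solid tumour lines were seeded at 1 × 10^5 cells/ml in line-specific media with 10% FCS and antibiotics. Serial dilutions from a 100 mM DMSO stock were added. After 96 h at 37 °C in 5% CO2, viability was read by MTT. The 50% growth-inhibiting concentration (µM) was obtained by linear regression versus untreated controls. Values are means of three independent determinations.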

CCRF-SB = assay: Cytotoxicity against human CCRF-SB cells after 96 hrs by MTT assay; type: functional
How it was run: (§4)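 Haematological tumour lines were seeded at 1 × 10^5 cells/ml in RPMI-1640 with 10% FCS plus penicillin/streptomycin. Serial dilutions from a 100 mM DMSO stock were added. After 96 h at 37 °C in 5% CO2, viability was read by MTT. The 50% proliferation-inhibiting concentration (µM) was obtained by linear regression against untreated controls, which completed at least three rounds of multiplication. Values are means of three determinations.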

MCF7 = assay: Cytotoxicity against human MCF7 cells after 96 hrs by MTT assay; type: functional; conditions: MCF7, 96 h; how it was run: as §3
DU-145 = assay: Cytotoxicity against human DU145 cells after 96 hrs by MTT assay; type: functional; conditions: DU-145, 96 h; how it was run: as §3
CCRF-CEM = assay: Cytotoxicity against human CCRF-CEM cells after 96 hrs by MTT assay; type: functional; how it was run: as §4
WIL2-NS = assay: Cytotoxicity against human WIL2-NS cells after 96 hrs by MTT assay; type: functional; how it was run: as §4
HepG2 = assay: Cytotoxicity against human HepG2 cells after 96 hrs by MTT assay; type: functional; conditions: HepG2, 96 h; how it was run: as §3
SK-MES-1 = assay: Cytotoxicity against human SKMES1 cells after 96 hrs by MTT assay; type: functional; conditions: SK-MES-1, 96 h; how it was run: as §3

S=C(Nc1cccc(Br)c1)Nc1nc[nH]n1
diameter of the inhibition zone (DIZ) (Pseudomonas aeruginosa [1]): inactive | diameter of the inhibition zone (DIZ) (Escherichia coli [2]): inactive | Activity (Mus musculus [3]): Toxic | diameter of the inhibition zone (DIZ) (Candida parapsilosis): inactive | diameter of the inhibition zone (DIZ) (Staphylococcus aureus [4]): inactive | Activity (Mus musculus [5]): Non-toxic | diameter of the inhibition zone (DIZ) (Candida albicans [6]): inactive | Activity (Mus musculus [7]): inactive | diameter of the inhibition zone (DIZ) [8]: inactive | EC50 [9]: > 50000 nM | Activity (Mus musculus [10]): Active | zone of inhibition at 400 µg/disc (Bacillus subtilis): 16 mm | diameter of the inhibition zone (DIZ) (Staphylococcus aureus [11]): inactive | diameter of the inhibition zone (DIZ) (Staphylococcus aureus [12]): inactive | Activity (Mus musculus [13]): Non-toxic | diameter of the inhibition zone (DIZ) (Candida albicans [14]): inactive | Activity (Mus musculus [15]): Active | diameter of the inhibition zone (DIZ) (Pseudomonas aeruginosa [16]): inactive | zone of inhibition at 400 µg/disc (Micrococcus luteus [17]): 15 mm | Activity (Mus musculus [18]): Non-toxic | diameter of the inhibition zone (DIZ) (Pseudomonas aeruginosa [19]): inactive | diameter of the inhibition zone (DIZ) (Escherichia coli [20]): inactive | Activity (Mus musculus [21]): inactive | diameter of the inhibition zone (DIZ) (Proteus vulgaris): inactive | CC50 at 96 h [22]: 50000 nM | diameter of the inhibition zone (DIZ) (Escherichia coli [23]): inactive | zone of inhibition at 400 µg/disc (Micrococcus luteus [24]): 14 mm | diameter of the inhibition zone (DIZ) (Staphylococcus aureus [25]): inactive | diameter of the inhibition zone (DIZ) (Bacillus cereus): inactive | diameter of the inhibition zone (DIZ) [26]: inactive | diameter of the inhibition zone (DIZ) (Enterococcus hirae): inactive | Activity (Mus musculus [27]): Non-toxic

CC[C@@]1(O)C(=O)OCc2c1cc1n(c2=O)Cc2cc3ccccc3nc2-1 [CAMPTOTHECIN]
CC50 (SK-MEL-28): 70 nM | CC50 (CCRF-SB): 4 nM | CC50 (MCF7): 80 nM | CC50 (DU-145): 80 nM | CC50 (CCRF-CEM): 3 nM | CC50 (WIL2-NS): 5 nM | CC50 at 96 h [22]: 4 nM | CC50 (HepG2): 40 nM | CC50 (SK-MES-1): 50 nM
